# HKDC1 inh = blocks human hexokinase HKDC1 activity | AID 493160 | inhibition, % at 20 µM | Q2TB90 | recombinant HKDC1, G6PDH/diaphorase resazurin coupled fluorescence | actives 0.16% (n = 340,000);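 active = inhibition above about 35% when tested at 20 µM, limit read from the data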;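 also: plate controls were DMSO wells with enzyme for no effect and DMSO wells lacking enzyme for full effect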
#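 Incubation: 90 min at room temperature in dark / Material: recombinant HKDC1 (HK5) hexokinase enzyme, produced in-house / Quantity: enzyme 5 µg/mL final / Compound: one dose of 20 µM, 1% DMSO / Reagent: glucose and ATP substrates / Buffer or medium: Tris pH 8.0 buffer with MgCl2, Tween-20, BSA, BME / Technique: resorufin fluorescence at 613 nm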
# PAD4 FP inh = PAD4 (human) enzyme inhibition | recombinant PAD4, RCA probe fluorescence polarization | AID 485272 | Q9UM07 | actives 0.41% (n = 330,000) | inhibition, % at 6.36 µM;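 active = percent inhibition above a cutoff equal to the mean of all tested compounds plus 3 SD, cut at about 15% in these data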;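 also: 0% = PAD4 with RCA probe and DMSO and 100% = probe without PAD4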
# Target sequence (Q9UM07 whole entry, looked up): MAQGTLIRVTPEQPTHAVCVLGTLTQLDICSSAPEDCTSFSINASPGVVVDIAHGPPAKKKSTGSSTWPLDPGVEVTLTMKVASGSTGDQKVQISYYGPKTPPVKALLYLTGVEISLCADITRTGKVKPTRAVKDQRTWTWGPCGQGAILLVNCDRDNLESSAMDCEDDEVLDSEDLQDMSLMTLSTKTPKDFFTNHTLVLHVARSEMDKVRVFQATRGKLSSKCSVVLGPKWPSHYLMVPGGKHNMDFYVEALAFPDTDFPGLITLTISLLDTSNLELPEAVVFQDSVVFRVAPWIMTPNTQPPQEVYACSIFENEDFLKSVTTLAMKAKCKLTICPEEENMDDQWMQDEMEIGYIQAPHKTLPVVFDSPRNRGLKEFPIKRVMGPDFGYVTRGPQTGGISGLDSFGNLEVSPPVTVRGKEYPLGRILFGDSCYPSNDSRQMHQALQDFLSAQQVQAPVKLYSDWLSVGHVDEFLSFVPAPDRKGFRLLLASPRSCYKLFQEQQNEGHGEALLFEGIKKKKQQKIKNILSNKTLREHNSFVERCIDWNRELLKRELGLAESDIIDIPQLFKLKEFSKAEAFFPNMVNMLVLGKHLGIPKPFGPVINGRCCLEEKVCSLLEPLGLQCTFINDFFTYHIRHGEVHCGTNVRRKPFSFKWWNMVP
# Fh CTSL1 inh = counter-screen for PFM18AAP inhibitors: inhibitors of F. hepatica cathepsin L1; AID 1906; actives 0.49% (n = 300,000); inhibition, % at 5.96 µM; recombinant F. hepatica cathepsin L1, Z-Leu-Arg-MCA fluorescence;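 active = inhibition above the mean of all tested compounds plus 3 SD, set per screening campaign, cut at about 17% in these data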;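 also: 0% = plate median of test compound wells and 100% = 1 µM Z-Phe-Ala-diazomethylketone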
# GSTO1 counter = blocks human GSTO1 in RBBP9 counter-screen; recombinant GSTO1, activity-based probe fluorescence polarization; inhibition, % at 5.96 µM; actives 1.1% (n = 300,000); AID 1974;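 active = inhibition above the campaign mean inhibition plus 3 SD, cut at about 35% in these data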;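 also: 0% = GSTO1-1 with DMSO and 100% = wells lacking GSTO1-1 enzyme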
# UCH37 DUB inh = blocks the human deubiquitinase UCH37; Q9Y5K5; purified proteasome/UCH37, Ub-AMC cleavage fluorescence; inhibition, % (concentration not given with the values); actives 0.33% (n = 330,000);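 active = mean inhibition over replicate wells above about 20%, limit read from the data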;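 also: 0% = compound-free wells with enzyme and 100% = wells lacking proteasome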
#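 Material: Human UCH37 enzyme supplied as purified proteasome complex | Schedule: 30 min preincubation with enzyme, 25 min cleavage at room temperature | Detection: AMC fluorescence 355/460 nm | Measure: % inhibition of Ub-AMC cleavage fluorescence | Controls: Wells without proteasome as full block, compound-free enzyme plus substrate as uninhibited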
# TDP2 inh = TDP2 (human) inhibition, absorbance primary screen | O95551 | recombinant TDP2, T5PNP hydrolysis, p-nitrophenol absorbance 415 nm | inhibition, % at 12.8 µM | actives 0.34% (n = 370,000) | AID 720702;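 active = inhibition above the mean of all tested compounds plus 3 SD, set per campaign, cut at about 25% in these data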;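 also: 0% = DMSO with enzyme and 100% = buffer with substrate but no TDP2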
#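 Read-out basis: percent inhibition. System: recombinant human TDP2. Buffer or medium: Mg2+-containing Tris-HCl buffer, pH 7.5. Repeats: single replicate. Timing: reaction 2 h, 37 °C. Benchmarks: high control without enzyme, low control DMSO plus TDP2. Probe or stimulus: 5 mM T5PNP. Doses: 12.8 µM only. Measured by: epi absorbance of p-nitrophenol freed from T5PNP by hydrolysis.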
# TDP2 confirm = confirmation of human TDP2 inhibitors; shares compounds with TDP2 inh; recombinant human TDP2, absorbance read-out; inhibition, % at 12.8 µM; actives 22% (n = 1,100); in the data active = inhibition above about 25%;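 also: 0% = vehicle with enzyme and 100% = no enzyme buffer only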
# Starred values were filed as active, the others as inactive; nt = no result given. Only some compounds are listed: those with a hit (about 1.6% of all), similar ones and a draw of the others.
SMILES,HKDC1 inh,PAD4 FP inh,Fh CTSL1 inh,GSTO1 counter,UCH37 DUB inh,TDP2 inh,TDP2 confirm
CCN(CC)S(=O)(=O)c1cccc(C(=O)OCC(=O)Nc2ccccc2OC(F)F)c1,-9,-3,-5,0,0,64*,-7
CC(Cc1ccccc1)=NNC(=O)CNC(=O)c1ccc(C(C)(C)C)cc1,nt,nt,nt,nt,1,nt,nt
S=C(N/N=C/c1ccc2c(c1)OCO2)NC1CC2CCC1C2 (centres undefined),2,-1,0,-15,nt,26*,7
OC(CNCc1ccc(Cl)cc1)COc1ccccc1 (centres undefined),2,1,-1,3,3,25*,-2
CC(=NNC(=O)c1cc(C)[nH]n1)c1ccco1,nt,nt,nt,nt,8,nt,nt
CCCCCOCC1CC(CC(C)=NNC(N)=O)(C(=O)OCC)C(=O)O1 (centres undefined),nt,nt,nt,nt,2,nt,nt
O=C1CCC/C1=C/Nc1ccc(Cl)cc1,-6,1,4,2,6,-2,nt
O=C(Cn1ncc2c1-c1ccccc1OC2)N1CCN(Cc2ccccc2)CC1,-5,-6,-4,-2,3,29*,10
CC(=O)c1sc(NN=C2CC3CC2C(C)C3(C)C)nc1C (centres undefined),nt,nt,nt,nt,-3,nt,nt
Cc1c(Cc2ccccc2)c(=O)oc2cc(OCC(=O)NCC(O)c3ccccc3)ccc12 (centres undefined),-1,4,4,0,-72,30*,5
O=C1c2ccccc2-c2nccnc21,-1,-2,2,4,-1,8,nt
CCOC(=O)c1cnc(SC)nc1N1CCCC1,-6,-2,-5,15,0,29*,-6
COc1ccccc1-n1ccnc(SCC(=O)NCc2ccccc2Cl)c1=O,4,2,5,2,nt,29*,4
COc1cc(C=c2c3ccccc3n3c2cc(-c2ccccc2)[n+]3C)cc(OC)c1OC,27,nt,nt,nt,nt,39*,43*
CC1CN(S(=O)(=O)c2cc(C(=O)NCCC3=CCCCC3)ccc2Cl)CC(C)O1 (centres undefined),5,3,4,19,5,9,nt
NC(=NO)c1ccc(Cl)cc1Cl,nt,nt,nt,nt,1,nt,nt
COc1ccc(C=NNC(=O)CN2CCCc3ccccc32)c(OC)c1,nt,nt,nt,nt,3,nt,nt
C[C@H](NC(=O)OC(C)(C)C)C(=O)NN=Cc1ccc2nccnc2c1,nt,nt,nt,nt,7,nt,nt
Cc1cc(NN=Cc2ccccc2F)c2ccccc2n1,nt,nt,nt,nt,-19,nt,nt
COc1ccc(-c2[nH][nH]c(=O)c2NC(=O)c2ccc(C)cc2)cc1,nt,nt,nt,nt,nt,25*,30*
CCOc1ccc(C=NNC(=O)NC23CC4CC(CC(C4)C2)C3)cc1O,nt,nt,nt,nt,-1,nt,nt
Fc1ccc(Nc2cncc(-c3ccsc3)c2)cc1Cl,nt,nt,nt,nt,nt,81*,52*
FC(F)(F)COc1nc(NN=Cc2cccnc2)nc(N2CCCCC2c2ccccn2)n1 (centres undefined),nt,nt,nt,nt,1,nt,nt
CSc1ccc(C=NN(C)S(=O)(=O)c2ccc(C)cc2)cc1,nt,nt,nt,nt,0,nt,nt
COc1cc(C(c2c(C(=O)O)[nH]c3ccccc23)c2c(C(=O)O)[nH]c3ccccc23)ccc1OCc1ccccc1,15,-3,1,0,3,8,nt
SMILES,HKDC1 inh,PAD4 FP inh,Fh CTSL1 inh,GSTO1 counter,UCH37 DUB inh,TDP2 inh,TDP2 confirm
Cc1ccc(C)c(NC(=O)c2cnccn2)c1,-9,1,-2,-2,1,29*,-1
O=C(NN=Cc1ccc(OCc2ccccc2)cc1)c1ccc(O)cc1,nt,nt,nt,nt,6,nt,nt
CC[C@H](C)[C@H](NC(N)=O)C(=O)NCCc1ccc(OC)c(OC)c1,4,-2,-5,3,2,25*,11
Cc1ccc(S(=O)(=O)N(C)CC(=O)Nc2cccc(C)n2)cc1,-3,-1,-2,0,-1,80*,7
COc1cc(C(CC(=O)Nc2ncccc2C)N2Cc3ccccc3C2=O)cc(OC)c1OC (centres undefined),-4,-5,-1,12,-2,26*,-3
CC(=O)N/N=C/c1c(C)[nH]n(-c2ccccc2)c1=O,-11,-13,-1,25,nt,28*,-3
CCCCOC(=O)/C=C\C(=O)NC(N)=O,2,-2,-2,7,3,26*,2
COCc1cc(C)nc(OCC(=O)NN=Cc2ccc(OC)c(O)c2)c1C#N,nt,nt,nt,nt,4,nt,nt
